Source: ChEMBL document CHEMBL4715822, “Structure-based lead optimization to improve antiviral potency and ADMET properties of phenyl-1H-pyrrole-carboxamide entry inhibitors targeted to HIV-1 gp120” (Eur J Med Chem, 2018)
≈ marks a conversion by molar mass, not a printed value.

Assays:
[1] = test system: Human immunodeficiency virus 1; assay: Antiviral activity against pseudovirus HIV-1 HXB-2 harboring Env S375Y mutant infected in human U87.CD4.CXCR4 cells assessed as reduction in viral infection pretreated for 30 mins before viral infection and measured after 3 days by luciferase based assay; format: functional, cell-based, M:B_HXB2R
Summary of the method: (§1)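 Pseudoviruses made in HEK293T by co-transfecting an Env-deleted backbone (pSG3Δenv or pNL4-3.Luc.R-.E-) with an HXB-2 Env plasmid carrying single or double substitutions; Env sequences confirmed by sequencing. Virus pretreated 30 min with graded compound, added to U87-CD4-CXCR4 cells (1 × 10⁴/well, plated overnight), incubated 3 days. Cells lysed, luciferase measured, IC50 calculated.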

[2] = Solubility in 5% DMSO at pH 7.4 at 500 uM incubated for 90 mins in shaker by spectrophotometry; format: physicochemical
Summary of the method: (§2)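 DMSO stock diluted to 500 μM in universal aqueous buffer pH 7.4 with 2 or 5% DMSO final; quadruplicate, 90 min shaking at room temperature in filter plate, vacuum filtered; filtrate in 20% acetonitrile read by UV absorbance at six wavelengths. Filtrate/standard ratio binned as ~500, 100–500 or <100 μM.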

[3] = Apparent permeability across basolateral to apical side in human Caco2 cells incubated for 2 hrs by LC-MS/MS analysis; format: ADME, cell-based, Caco-2; details: caco-2, 2 h
Summary of the method: (§3)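 Caco-2 monolayers grown three weeks to differentiate; compound in transport buffer pH 7.4 (glucose, 10 mM HEPES, HBSS) added apical (A-B) or basal (B-A) side, with or without 100 μM verapamil; 2 h incubation, both sides sampled. Lucifer yellow 100 μM on A side checks integrity (≤2% transport). Papp = (dQ/dt)/(C0 × A); efflux ratio = Papp(B→A)/Papp(A→B).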

[4] = Solubility in 2 % DMSO at pH 7.4 at 500 uM incubated for 90 mins in shaker by spectrophotometry; format: physicochemical; summary of the method: as §2
[5] = test system: Human immunodeficiency virus 1; assay: Antiviral activity against pseudovirus HIV-1 HXB-2 harboring Env S375H mutant infected in human U87.CD4.CXCR4 cells assessed as reduction in viral infection pretreated for 30 mins before viral infection and measured after 3 days by luciferase based assay; format: functional, cell-based, M:B_HXB2R; summary of the method: as §1
[6] = test system: Human immunodeficiency virus 1; assay: Antiviral activity against clinical isolate HIV-1 CMU02 infected in human PBMC cells assessed as reduction in viral transmission to TZM-bl cells pretreated for 1 hr before viral transmission and further incubated for 48 hrs by luciferase based assay; format: functional, cell-based; details: Human immunodeficiency virus 1, CMU02, PBMC
[7] = Apparent permeability across apical to basolateral side in human Caco2 cells incubated for 2 hrs by LC-MS/MS analysis; format: ADME, cell-based, Caco-2; details: caco-2, 2 h; summary of the method: as §3
[8] = test system: Human immunodeficiency virus 1; assay: Antiviral activity against clinical isolate HIV-1 92US073 infected in human PBMC cells assessed as reduction in viral transmission to TZM-bl cells pretreated for 1 hr before viral transmission and further incubated for 48 hrs by luciferase based assay; format: functional, cell-based; details: Human immunodeficiency virus 1, 92US073, PBMC
Summary of the method: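 PBMC from healthy HIV-negative donors infected with replication-competent virus in the presence of 30 μg/ml DEAE-dextran. On day 4 post-infection, cells washed free of virus and counted. 2 × 10⁴ infected PBMC/well pretreated with escalating compound for 1 h at 37 °C, then co-cultured 48 h with TZM-bl targets (10⁴/well, plated 24 h before). TZM-bl lysed, luciferase read, IC50 calculated.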

For `COc1cnc(-n2cnc(C)n2)c2[nH]cc(C(=O)C(=O)N3CCN(C(=O)c4ccccc4)CC3)c12`, the IC50 [1] was greater than 1000 nM, the solubility kinetic at […], 500 µM [2] was 100 µM (≈ 47.3 µg/mL) and the Papp [3] was 32 10^-6 cm/s. For the same compound, the solubility kinetic at […], 500 µM [4] was less than 100 µM, the IC50 [5] was greater than 1000 nM and the IC50 [6] was greater than 6000 nM. The Papp [7] was 9.27 10^-6 cm/s and the IC50 [8] was 100 nM.
